Data taken from PMC9868102 (Cell chemical biology, 2023).
Entries after “also recorded” stand apart in the source; their conditions may differ.

Key:
[1] = test system: 9022 cells (HLA-DQ2 homozygous B-cell line); test: Cell surface presentation by HLA-DQ2 expressing 9022 B cells; type: cell-based, human; details: 100 nM TG2; 150 cells from 2-4 frames of 3-6 replicates
How it was run: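 EBV-immortalised HLA-DQ2-homozygous B cells in RPMI with 10% FBS and 1% PenStrep, pelleted, resuspended and left 20 min at 37 °C to adhere on poly-L-lysine-coated glass. Cy5-33mer, α2M and 100 nM recombinant human TG2 (E. coli, His6) added for 2.5 h. Anti-HLA-DQ2 (1:50) then Alexa 488 secondary, each 20 min on ice, fixed, DAPI, confocal. Cells with surface HLA-DQ2/Cy5 overlay scored; 2-4 frames of 3-6 replicates.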

[2] = test system: LRP-1 knock-out MEFs; test: Internalization of HB230 and α2M by LRP-1 knock-out MEFs; type: cell-based, mouse; details: α2M 100 μg/mL, HB230 10 μM, exogenous TRX and betamethasone
[3] = test system: transglutaminase-2 (TG2); test: Bio-layer interferometry of α2M-TG2 interaction; type: binding; details: preliminary efforts
[4] = target: T1, TG2 derivative harboring the N-terminal and catalytic domains but lacking both β-barrel domains (Homo sapiens, UniProt P21980); test: Kinetics of truncated TG2 lacking both β-barrel domains; type: biochemical; details: TG2 derivative lacking both β-barrel domains
T1 sequence (P21980 1-460): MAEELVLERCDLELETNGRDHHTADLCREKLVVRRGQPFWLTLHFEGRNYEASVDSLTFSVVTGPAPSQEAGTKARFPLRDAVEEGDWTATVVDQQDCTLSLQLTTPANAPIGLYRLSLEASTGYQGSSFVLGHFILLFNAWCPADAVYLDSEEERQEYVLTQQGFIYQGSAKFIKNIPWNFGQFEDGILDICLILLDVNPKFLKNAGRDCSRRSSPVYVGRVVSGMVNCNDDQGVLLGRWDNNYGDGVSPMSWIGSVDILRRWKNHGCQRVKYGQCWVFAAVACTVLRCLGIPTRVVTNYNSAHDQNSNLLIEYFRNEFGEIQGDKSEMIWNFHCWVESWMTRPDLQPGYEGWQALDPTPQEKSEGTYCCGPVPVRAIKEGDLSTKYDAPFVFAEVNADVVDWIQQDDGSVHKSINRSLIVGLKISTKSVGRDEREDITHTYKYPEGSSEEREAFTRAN
How it was run: (§1)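 Truncated human TG2 constructs with N-terminal His tags (residues 1-586 lacking β2; residues 1-460 lacking β1 and β2) were expressed in Rosetta2 E. coli and purified by Ni, anion exchange and SEC. The assay was GDH-coupled: 200 mM MOPS pH 7.2, 5 mM CaCl2, 10 mM α-ketoglutarate, 18 U/mL GDH, 0.5 mM NADH and Ac-PQLPF-NH2. Reduced enzyme was at 1 μM final, ± Expi293F-expressed human α2M. NADH loss was read at 340 nm for 60 min at 25 °C. Rates came from linear slopes; triplicate.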

[5] = target: T2, human TG2 (Homo sapiens, UniProt P21980); test: TG2 steady-state kinetics of substrates, wild-type TG2 ± α2M and vs pH; type: biochemical; details: kcat of AC-PQLPF-NH2
T2 sequence (P21980 1-687): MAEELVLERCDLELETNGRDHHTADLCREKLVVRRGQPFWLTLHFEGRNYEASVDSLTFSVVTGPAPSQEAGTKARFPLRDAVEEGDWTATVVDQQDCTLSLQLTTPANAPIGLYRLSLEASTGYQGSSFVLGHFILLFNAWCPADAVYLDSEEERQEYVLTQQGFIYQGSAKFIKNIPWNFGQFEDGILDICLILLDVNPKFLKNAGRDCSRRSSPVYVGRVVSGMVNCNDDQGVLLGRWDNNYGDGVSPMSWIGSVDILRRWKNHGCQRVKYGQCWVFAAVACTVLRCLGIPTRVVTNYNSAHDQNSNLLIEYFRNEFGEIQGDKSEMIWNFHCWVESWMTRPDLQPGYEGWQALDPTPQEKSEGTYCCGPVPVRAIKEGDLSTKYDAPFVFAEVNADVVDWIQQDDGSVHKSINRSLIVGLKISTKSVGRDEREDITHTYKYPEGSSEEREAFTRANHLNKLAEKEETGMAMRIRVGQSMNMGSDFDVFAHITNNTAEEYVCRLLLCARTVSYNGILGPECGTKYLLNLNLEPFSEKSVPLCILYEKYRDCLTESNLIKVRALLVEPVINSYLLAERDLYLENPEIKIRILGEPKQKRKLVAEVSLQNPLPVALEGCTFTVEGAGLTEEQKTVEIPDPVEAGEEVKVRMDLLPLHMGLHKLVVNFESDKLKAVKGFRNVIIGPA
How it was run: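 His6-tagged human TG2 from E. coli BL21(DE3) was purified by Ni-NTA and anion exchange, reduced, and desalted into PBS. It was assayed at 1 μM final, ± recombinant human α2M (Expi293F-expressed), with GDH/α-ketoglutarate/NADH coupling in 200 mM MOPS pH 7.2 with 5 mM CaCl2. Substrate was Ac-PQLPF-NH2 unless otherwise specified. Absorbance at 340 nm was followed for 60 min at 25 °C. Steady-state rates came from linear progress-curve slopes; triplicate.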

[6] = target: T3, TG2 derivative lacking the C-terminal β-barrel domain (Homo sapiens, UniProt P21980); test: Kinetics of truncated TG2 lacking the C-terminal β-barrel domain; type: biochemical; details: TG2 derivatives lacking the C-terminal β-barrel domain
T3 sequence (P21980 1-586): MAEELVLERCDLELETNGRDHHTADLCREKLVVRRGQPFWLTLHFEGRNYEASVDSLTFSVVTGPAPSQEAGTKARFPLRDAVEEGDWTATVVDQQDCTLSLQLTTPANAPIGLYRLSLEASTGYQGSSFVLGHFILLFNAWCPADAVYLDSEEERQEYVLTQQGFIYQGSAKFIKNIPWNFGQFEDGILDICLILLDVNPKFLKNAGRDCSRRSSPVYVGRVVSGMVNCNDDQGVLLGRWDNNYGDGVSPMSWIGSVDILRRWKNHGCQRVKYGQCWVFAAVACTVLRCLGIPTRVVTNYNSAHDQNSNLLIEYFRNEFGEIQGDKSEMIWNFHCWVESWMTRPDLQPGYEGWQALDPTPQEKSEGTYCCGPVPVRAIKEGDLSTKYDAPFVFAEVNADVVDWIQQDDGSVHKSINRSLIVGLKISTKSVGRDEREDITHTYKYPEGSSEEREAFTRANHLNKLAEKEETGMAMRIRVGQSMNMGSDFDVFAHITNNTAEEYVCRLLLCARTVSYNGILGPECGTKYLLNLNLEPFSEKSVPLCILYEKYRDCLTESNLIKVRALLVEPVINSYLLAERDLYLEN
How it was run: as §1

[7] = test system: NRK cells; test: Uptake of fluorescent TG2 probes by NRK cells; type: cell-based, rat; details: HB230 1 μM
How it was run: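 NRK cells were grown in DMEM. Media were replaced, and 1 μM probe was co-incubated for 90 min with α2M at varied levels (some Alexa 555 NHS-labelled), plus TRX as specified. Cells were washed in HBSS, fixed in 2% PFA, DAPI-stained and imaged by confocal microscopy. Puncta were counted with a circularity cutoff of 0.3 and a minimum size threshold, then normalized to cell number by DAPI.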

[8] = test system: wild-type MEFs; test: Internalization of HB230 and α2M by wild-type MEFs; type: cell-based, mouse; details: α2M 100 μg/mL, HB230 10 μM, exogenous TRX and betamethasone
[9] = test system: wild-type BMDCs; test: Uptake by BMDCs from wild-type mice; type: cell-based, mouse
How it was run: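 Bone marrow flushed from tibia and femur of female C57BL6 or TG2-knockout mice, red cells removed. Cells seeded at 2x10^6 per 10-cm dish in RPMI/10% FBS with 10 ng/mL GM-CSF, fed on days 3 and 6, suspension cells harvested day 8. Probed with HB230 or Cy5-33mer; confocal, DAPI counterstain.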

[10] = test system: TG2-knockout BMM; test: Uptake by bone marrow derived macrophages from TG2-knockout mice; type: cell-based, mouse; details: triplicates
How it was run: (§2)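 Bone marrow from female C57BL6 or TG2-knockout mice, red cells removed, plated at 8x10^6 cells in RPMI/10% FBS with 20 ng/mL M-CSF. Fed on days 2 and 4, adherent cells harvested with 5 mM EDTA on day 5. Cy5-33mer uptake imaged by confocal; triplicates, mean ± SD.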

[11] = test system: wild-type bone marrow derived macrophages (BMM); test: Uptake by bone marrow derived macrophages from wild-type mice; type: cell-based, mouse; details: ± α2M; triplicates
How it was run: as §2

Row | Substance | effect of α2M on cell surface 33mer [1] | internalization by LRP-1 knock-out MEFs [2] | detection of α2M-TG2 interaction [3] | inhibition of truncated TG2 by α2M [4] | inhibition of TG2 by α2M, mechanism [5] | inhibition of truncated TG2 by α2M [6] | α2M concentration up to which HB230 uptake increases (saturation) ([7]; 90 min) | effect of α2M on HB230 uptake ([7]; α2M supplementation) | internalization by wild-type MEFs [8] | uptake by wild-type BMDCs [9] | uptake by TG2-knockout BMM [10] | uptake by wild-type BMM [11]
1 | α2M: ~800 kDa homotetrameric pan-protease inhibitor | enhanced upon addition of exogenous α2M; also recorded: the number of cells displaying gluten peptides on their surface increases | markedly reduced uptake | unsuccessful | Inhibition was abolished | non-competitive inhibition mechanism of TG2 by α2M | Inhibition was abolished | ~ 100 μg/mL | strong dose-dependent increase in uptake of HB230; also recorded: predominantly appeared to affect the size and number of the larger puncta | readily internalize | – | – | –
2 | H-LQLQPFPQPQLPYPQPQLPYPQPQLPYPQPQPF-Rink resin [SulfoCy5-native-33mer] | – | – | – | – | – | – | – | – | – | take up HB230 and 33mer | do not internalize 33mer | robustly internalized the 33mer in the presence, but not absence, of α2M
